Reference: ChEMBL document CHEMBL1121929, “[(3-aryl-1,2-benzisoxazol-6-yl)oxy]acetic acids. A new diuretic series” (1982)

How the values were obtained:
Canis familiaris [1] = assay: Diuretic activity was measured after oral administration in conscious water loaded dogs at 20 mg/kg after 1 hr; type: functional, Canis lupus familiaris, Urine
How it was run: (§1)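 Male mongrel dogs (20–25 kg) were given 20 mL/kg tap water by gavage about 15 h before drug, with water ad libitum overnight. On the test day they received 4 mL/kg tap water hourly for 7 h, and the bladder was emptied at each interval. Drug was gavaged in the 4 mL/kg water load after the third urine sample, with Tween 80 added when it was poorly soluble. Urinary Na+ was measured by flame photometry as the mean excretory rate (μequiv/kg) per interval per animal. Each dog was its own control, using the hour before dosing.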

Mus musculus [2] = assay: The diuretic activity was measured after oral administration in saline loaded mice at 64 mg/kg after 5 hr; type: functional, Urine
How it was run: (§2)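 Mice were dosed orally with drug in 1% saline at 10 mL/kg, at 4 or 64 mg/kg, alongside a vehicle control. There were 10 mice per group, housed 5 per metabolic cage. Pooled urine was analysed for sodium by flame photometry and expressed as mean mequiv/kg/5 h.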

Mus musculus [3] = assay: The diuretic activity of compound was measured after oral administration in saline loaded mice at 8 mg/kg after 5h; micro equiv of Na+/kg; type: functional, Urine
Mus musculus [4] = assay: The diuretic activity of compound was measured after oral administration in saline loaded mice at 4 mg/kg after 5h.; type: functional, Urine; how it was run: as §2
Mus musculus [5] = assay: The diuretic activity of compound was measured after oral administration in saline loaded mice at 64 mg/kg after 5h.; type: functional, Urine; how it was run: as §2
Canis familiaris [6] = assay: The diuretic activity of compound was measured after oral administration in conscious water loaded dogs at 5 mg/kg after 3 hr; Micro equiv of Na+/kg; type: functional, Canis lupus familiaris, Urine; how it was run: as §1
Canis familiaris [7] = assay: The diuretic activity of compound was measured after oral administration in conscious water loaded dogs at 5 mg/kg after 2 hr; Micro equiv of Na+/kg; type: functional, Canis lupus familiaris, Urine; how it was run: as §1
Canis familiaris [8] = assay: The diuretic activity of compound was measured after oral administration in conscious water loaded dogs at 5 mg/kg after 1 hr; Micro equiv of Na+/kg; type: functional, Canis lupus familiaris, Urine; how it was run: as §1
Canis familiaris [9] = assay: Diuretic activity was measured after oral administration in conscious water loaded dogs at 5 mg/kg after 1 hr; type: functional, Canis lupus familiaris, Urine; how it was run: as §1
Canis familiaris [10] = assay: The diuretic activity of compound was measured after oral administration in conscious water loaded dogs at 5 mg/kg after 6 h; Micro equiv of Na+/kg; type: functional, Canis lupus familiaris, Urine; how it was run: as §1
Mus musculus [11] = assay: The diuretic activity was measured after oral administration in saline loaded mice at 4 mg/kg after 5 hr; type: functional, Urine; how it was run: as §2
Canis familiaris [12] = assay: The diuretic activity of compound was measured after oral administration in conscious water loaded dogs at 5 mg/kg after 5h; Micro equiv of Na+/kg; type: functional, Canis lupus familiaris, Urine; how it was run: as §1
Canis familiaris [13] = assay: The diuretic activity of compound was measured after oral administration in conscious water loaded dogs at 5 mg/kg after 4 hr; Micro equiv of Na+/kg; type: functional, Canis lupus familiaris, Urine; how it was run: as §1
Canis familiaris [14] = assay: Diuretic activity was measured after oral administration in conscious water loaded dogs at 10 mg/kg after 2 hr

Row | Compound | Oral diuretic activity (Canis familiaris [1]) | Oral diuretic activity (Mus musculus [2]) | Oral diuretic activity (Mus musculus [4]) | Oral diuretic activity (Mus musculus [5]) | Oral diuretic activity (Mus musculus [11]) | other results
1 | Cc1c(OCC(=O)O)ccc2c(-c3ccccc3F)noc12 | 478.9 u equiv of [Na+] kg-1 hr-1 | 7.24 m equiv [Na+] 5hr-1kg-1 | – | – | – | Oral diuretic activity (Mus musculus [3]): 1.86 m equiv [Na+] 5hr-1kg-1
2 | O=C(O)COc1ccc2c(-c3cccc[n+]3[O-])noc2c1Cl | 116.6 u equiv of [Na+] kg-1 hr-1 | – | 0.5 m equiv [Na+] 5hr-1kg-1 | 1 m equiv [Na+] 5hr-1kg-1 | – | –
3 | C=C(CC)C(=O)c1ccc(OCC(=O)O)c(Cl)c1Cl [ETHACRYNIC ACID] | 703 µequiv [Na+] kg-1 hr-1 | – | 1.09 m equiv [Na+] 5hr-1kg-1 | 4.14 m equiv [Na+] 5hr-1kg-1 | – | –
4 | NS(=O)(=O)c1cc(C(=O)O)c(NCc2ccco2)cc1Cl [FUROSEMIDE] | – | 7.96 m equiv [Na+] 5hr-1kg-1 | – | – | 1.93 m equiv [Na+] 5hr-1kg-1 | Oral diuretic activity (Canis familiaris [6]): 763.6 u equiv of [Na+] kg-1; Oral diuretic activity (Canis familiaris [7]): 1311.5 u equiv of [Na+] kg-1; Oral diuretic activity (Canis familiaris [8]): 1207 u equiv of [Na+] kg-1; Oral diuretic activity (Canis familiaris [9]): 1311.5 u equiv of [Na+] kg-1 hr-1; Oral diuretic activity (Canis familiaris [10]): 40.4 u equiv of [Na+] kg-1; Oral diuretic activity (Canis familiaris [12]): 144.1 u equiv of [Na+] kg-1; Oral diuretic activity (Canis familiaris [13]): 333.9 u equiv of [Na+] kg-1
5 | CC1(c2ccccc2)Cc2cc(OCC(=O)O)c(Cl)c(Cl)c2C1=O (stereo unspecified) [INDACRINONE] | – | 7.6 m equiv [Na+] 5hr-1kg-1 | – | – | 2.1 m equiv [Na+] 5hr-1kg-1 | Oral diuretic activity (Canis familiaris [14]): 1141.4 u equiv of [Na+] kg-1 hr-1
